# Measured values from PMC7115577 (Peptides, 2005).
# Tests used:
# Type in all cases: cell-based
# [1] = tested on: isolated guinea pig ileum (GPI); assay: Potentiation of the BK-induced contraction of GPI; settings: analogue alone, cumulative GPI contraction curves
# Summary of the method: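 Guinea pig ileum strips (1.5 cm) suspended in Tyrode solution at 37 °C; isotonic contractions recorded under 500 mg resting tension. Concentration–response curves were built for the agonist, and pD2 was derived from them.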
# [2] = tested on: human polymorphonuclear leukocytes (PMN); assay: Chemotaxis assay
# guinea pig ileum = settings: calyculin 100 nM, BK 20 nM, BPP9α 20 nM
# Summary of the method: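 Ileum segments (1.5 cm) in Tyrode at 37 °C, isotonic recording under 500 mg resting tension. The phosphatase inhibitor was added either at the peak of the BK contraction, before the potentiating peptide, or 1 min before the combined BK/peptide challenge, with washes between. Traces are from four to six separate experiments.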
compound,measurement,setting,value
DArg-Arg-Pro-Hyp-Gly-Thi-Ser-Pro-ɛAbu(ßPh)-Arg,pD2-value of enzymatically more stable BK analogue,[1],6.65 ± 0.14
C[C@H](N[C@@H](CCc1ccccc1)C(=O)O)C(=O)N1[C@H](C(=O)O)C[C@@H]2CCC[C@@H]21 [ramiprilat],effect on migratory activity of the nonpeptide agonist FR190997,[2],could not be accelerated
same,migration index (MI) of BK in the presence of inhibitor,"[2]; BK 10^−7 M, ramiprilat 10 nM",1.69 ± 0.26
calyculin,influence on the potentiation of the BK-induced contraction,guinea pig ileum,no influence
CC(C)C[C@H](NP(=O)(O)O[C@@H]1O[C@@H](C)[C@H](O)[C@@H](O)[C@H]1O)C(=O)N[C@@H](Cc1c[nH]c2ccccc12)C(=O)O [phosphoramidon],migration index (MI) of BK in the presence of inhibitor,"[2]; BK 10^−8 M, phosphoramidon 10^−7 M, 5 min preincubation",1.19 ± 0.03
